This excerpt belongs to a sample that is enriched for hits.
UPR XBP1 act: activators of adaptive arm of unfolded protein response (XBP1). CHO-XBP1 luciferase reporter, IRE1-XBP1 UPR activation, luminescence; percent of tunicamycin response, DMSO as zero. activation, % at 20 µM. 330,000 compounds, 0.33% hits;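 active = versus positive control, 20 µM dose yields 30% or more activation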;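 note: 100% = tunicamycin at 10 µg/mL and 0% = DMSO only wells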
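Material: CHO-XBP1 cells stably carrying IRE1-XBP1-driven luciferase reporter / Amount: 1000 cells per well / Compound: 20 µM, 1% DMSO / Times: 6 h treatment, 37 °C / Detection: luciferase luminescence / Measure: % activation of reporter signal versus tunicamycin and DMSO controls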
Dynein transport: dynein cargo transport inhibition; 3617.4 mouse cells, GR-EGFP nuclear translocation imaging; test concentration mostly 20 µM; stimulated with dexamethasone, 1 µM; stronger effect = lower value; z-score, hits read low; 220,000 compounds, 0.47% hits; AID 1381;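 active = plate z-score of nuclear minus cytoplasmic receptor signal below a set negative limit, without overly bright fluorescence or cell loss, cut at about -3.5 in these data, passing the limit was not always enough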;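 note: z-score of nuclear minus cytoplasmic ring GR-EGFP intensity difference per well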
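Buffer or medium – tet-free medium with charcoal-stripped serum · Signal – automated 10x imaging of fixed Hoechst-stained cells · Also added – dexamethasone agonist, 1.0 µM final, for 30 min · Incubation – induction 48 h, compound 1 h, agonist 30 min · Read-out – GR-EGFP nuclear translocation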
Beta2AR agonist: agonists of human beta-2 adrenergic receptor inducing internalization. response, % (concentration not given with the values). P07550. Am2.2-beta2AR cells, FAP receptor internalization, flow cytometry. 340,000 compounds, 0.43% hits. AID 504454;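 active = response above a set limit, near 3 SD of response in nonfluorescent compounds, cut at about 42% in these data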
pCIP destab: p/CIP protein destabilization; 290,000 compounds, 0.01% hits; F442A p/CIP-EGFP cells, EGFP fluorescence, 16 h; decrease of EGFP signal, % at 10 µM;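 active = EGFP signal decrease of at least 30% at 10 µM or well 3 SD below plate mean, unless failing retest; inactive = the rest, including hits failing retest or dose response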
UPR CHOP act: apoptotic UPR (CHOP) activation; CHO-CHOP luciferase reporter, luminescence; percent of tunicamycin response over DMSO baseline; activation, % at 10 µM; 330,000 compounds, 0.34% hits;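 active = at 10 µM dose, activation of 40% or more, normalized to positive control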;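 note: 100% = tunicamycin at 10 µg/mL and 0% = DMSO alone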
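Evaluation: % reporter activation, DMSO baseline versus tunicamycin full activation; System: CHO-CHOP luciferase reporter cell line; Input: 500 cells/well; Incubation: 6 h compound treatment, 37 °C; Measured by: Steady-Glo luciferase luminescence; Dosing: one dose, 10 µM in 0.5% DMSO; Buffer or medium: F12 medium, 10% FBS; Benchmarks: positive tunicamycin 10 µg/mL, negative DMSO alone.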
CHOP inhibitor: inhibitors of CHOP induction in ER stress response. CHO-K1 CHOP-promoter luciferase, tunicamycin-induced, 15-18 h. inhibition, % at 10 µM. 220,000 compounds, 3.8% hits;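 active = compounds that reduced the stress-induced luciferase reporter signal by more than about 70% of percent inhibition, limit read from the data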;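 note: 0% = tunicamycin plus vehicle and 100% = wells without tunicamycin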
The depositor's hits bear a star; . = no result given.

SMILES	UPR XBP1 act	Dynein transport	Beta2AR agonist	pCIP destab	UPR CHOP act	CHOP inhibitor
O=C1CC[C@@]2(O)C3Cc4ccc(O)c5c4C2(CCN3CC2CC2)[C@H]1O5 (stereo partly drawn)	.	.	.	.	.	-29
CCOc1ccc(N2C(=O)/C(=C/c3ccc(C)o3)C(=O)NC2=S)cc1	-2	.	30	-1	1	.
CCOP(=O)(OCC)C(NC(=O)CC(C)C)C(Cl)(Cl)Cl (stereo not drawn)	-1	-0.083	8	-10	-2	71*
CCN1C(=O)/C(=C/c2ccc3c(c2)CCN3CCCCl)C(=O)NC1=S	.	-1.3	1	-17	.	90*
Cc1ccsc1/C=C1\C(=O)NC(=S)N(C)C1=O	29	.	55*	3	176*	.
CC(C)c1oc(=O)cc2c1[C@@H](O)[C@H]1OC(=O)[C@@]3(C)CC[C@@H](O)[C@@]2(C)C13 (stereo partly drawn)	1	1.5	84*	-10	2	10
COc1ccc2nc(NC3=NCCN3)sc2c1	-1	-0.56	-5	-4	8	16
N=Cc1c(O)n(-c2ccc(C34CC5CC(CC(C5)C3)C4)cc2)c(=O)[nH]c1=O	0	-0.96	7	-12	0	81*
O=C1NC(=O)C(CCc2ccncc2)(Cc2ccc(OCc3ccccc3)cc2)C(=O)N1	-2	-0.53	1	2	1	0
CC(=O)OC(C)(C)/C=C/C(=O)[C@](C)(O)C1[C@H](O)C[C@@]2(C)C3CC=C4C(C[C@H](O)C(=O)C4(C)C)[C@]3(C)C(=O)C[C@]12C (stereo partly drawn)	-4	.	66*	.	36	.
O=C1NC(=S)N(c2ccc(F)cc2)C(=O)/C1=C/c1ccco1	-2	.	.	-10	1	.
CC(C)CNC(=O)c1c(N)n(Cc2ccc3c(c2)OCO3)c2nc3ccccc3nc12	5	-0.14	-1	12	3	85*
O=C1C(=O)c2ccccc2-c2ccccc21	-12	-2.1	103*	-16	-5	107*
NC1CC1c1ccccc1 (stereo not drawn)	.	.	.	.	.	0
Cc1ccc(/C=C2\C(=O)NC(=S)N(c3cccc(F)c3)C2=O)o1	-1	.	50*	2	1	.
Cc1cc(N2CCNCC2)nc2ccccc12	-2	.	12	-6	-2	.
COc1ccc2c(c[n+](C)c3c4cc5c(cc4ccc23)OCO5)c1OC	.	.	.	.	.	-25
O=C(CN1CC=C(c2ccccc2)CC1)NC(=O)NCc1ccco1	0	-0.33	-10	10	1	76*
COc1ccc(/C=C/C(=O)c2c(O)n(CCC3=CCCCC3)c(=O)[nH]c2=O)cc1	2	1.1	11	-10	0	81*
O=C(COC(=O)c1cccc(O)c1)Nc1ccc(Cl)cc1C(=O)c1ccccc1	2	1.9	-12	-17	-1	80*
CCC(C)N1C(=O)/C(=C\c2ccc(N3CCCCCC3)cc2)C(=O)NC1=S (stereo not drawn)	1	0.18	10	-14	23	71*
O=C(/C=C/c1ccc2c(c1)OCO2)c1c(O)n(CCC2=CCCCC2)c(=O)[nH]c1=O	.	-1.2	13	2	.	90*
O=C1C(=O)c2cccc3cccc1c23	19	-0.56	18	-4	4	55
N=Cc1c(O)n(-c2ccccc2)c(=O)n(-c2ccccc2)c1=O	-1	-0.7	0	-10	2	9
CC(C)(C)n1cccc1/C=C1\C(=O)NC(=O)N(c2ccccc2)C1=O	1	0.46	-5	-6	1	-14
SMILES	UPR XBP1 act	Dynein transport	Beta2AR agonist	pCIP destab	UPR CHOP act	CHOP inhibitor
C=CCN1C[C@@H](C)N([C@H](c2ccc(C(=O)N(CC)CC)cc2)c2cccc(OC)c2)C[C@@H]1C	.	.	.	.	.	-16
O=C(Cc1ccc(Cl)c(Cl)c1)N1CCCCC1CN1CCCC1 (stereo not drawn)	.	.	.	.	.	5
O=C(COc1ccc(Br)cc1)N1CCN(Cc2c[nH]c3ccccc23)CC1	12	0.084	14	-10	23	-177
CCCCNC(=O)c1c(N)n(CCCOC)c2nc3ccccc3nc12	4	1.4	-13	-15	-1	93*
COc1ccc(/C=N\N=C(N)N)cc1	0	-0.058	-10	6	0	1
C=C(C=O)C[C@@H]1C[C@H](O)C2OC3C[C@]4(C)OC5/C=C\CC6OC7C(CC=CCC6OC5CCCC4OC3CC2O1)OC1CC2OC3CC(=O)OC3C[C@@H](C)C[C@@]2(C)OC1C[C@@H]7C (stereo partly drawn)	-9	-0.81	.	-5	-9	107*
Cc1cc(C)cc(N2C(=O)NC(=O)/C(=C/c3cccn3-c3ccc(Cl)cc3)C2=O)c1	-2	-1.2	7	-15	99*	-88
CC(C)c1ccc(N=Cc2c(O)n(C3CC3)c(=S)[nH]c2=O)cc1	1	0.023	-5	-18	6	84*
CCOP(=O)(OCC)C(C)(C)NC(=O)C(Cl)(Cl)Cl	-2	-0.018	-2	1	-1	4
O=C(Oc1c(Cl)cc(Cl)c2ccccc12)N1CCCCC1	-1	-0.12	30	-4	0	77*
C=C1C(=O)O[C@@H]2C[C@@H](C)[C@@H]3C=CC(=O)[C@@]3(C)[C@@H](OC(=O)CC(=O)O[C@H]3[C@@H]4C(=C)C(=O)O[C@@H]4C[C@@H](C)[C@@H]4C=CC(=O)[C@]43C)[C@H]12	-9	-4*	48*	-29	-9	108*
NCC(CP(=O)(O)O)c1ccc(Cl)cc1 (stereo not drawn)	.	.	.	.	.	-6
Cc1ccccc1NP(=O)(Oc1ccccc1F)Oc1ccccc1F	-3	0.95	7	-3	1	-23
CC1Oc2cc3c(-c4c(O)cc(O)c5c(O)c6c(cc45)OC(C)C(C)C6=O)c(O)cc(O)c3c(O)c2C(=O)C1C (stereo not drawn)	18	-0.55	1	-23	7	102*
COC(=O)CC1=C(C(=O)OC)C2(C(=O)Nc3c(C)cccc32)C(C#N)=C(N)O1 (stereo not drawn)	-2	0.53	-12	1	-1	21
CCCNC(=O)c1c(N)n(Cc2ccc3c(c2)OCO3)c2nc3ccccc3nc12	9	2.7	4	-14	0	75*
CC(C)(C)N1Cc2ccccc2C1=N	-1	-0.61	10	3	2	-9
Cc1ccc(C2=NC(C)(C)N3C2C3c2ccc([N+](=O)[O-])cc2)cc1 (stereo not drawn)	-1	0.34	2	-3	0	70*
Cc1nc2c(=O)n(C)c(=O)nc-2n(C)n1	-9	-0.74	64*	59	-6	.
C/C=C(/C)C(=O)O[C@H]1C(C)=C2[C@H]([C@@H]1OC(=O)CCCCCCC)[C@@](C)(OC(C)=O)C[C@H](OC(=O)CCC)[C@@]1(O)[C@H]2OC(=O)[C@@]1(C)O	.	.	.	.	.	32
CC(C)(O)/C=C/C(=O)C(C)(O)C1C(O)CC2(C)C3CC=C4C(C=C(O)C(=O)C4(C)C)C3(C)C(=O)CC12C (stereo not drawn)	.	.	42*	.	.	.
O=C1NC(=S)N(C2CC2)C(=O)/C1=C/c1ccc2c(c1)CCN2CCCCl	.	-3.3	8	-10	.	-34

Bioassay records: PubChem BioAssay, several laboratories
